Assay [1] deals with A549. Put plainly: Anticancer activity against human A549 lung cancer cells assessed as decrease in cell viability at 10 uM after 24 hrs relative to control by MTT assay. In kind it is functional. The method in brief:
(§1)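 A549 cells exposed to compound in culture medium; viability measured by MTT assay and expressed as % of untreated control (100%).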
Background: Tetrazolium assays rely on reduction of a dye to a coloured formazan, in cell work by metabolically active cells.

Assay [2] has as its system A549. Put plainly: Anticancer activity against human A549 lung cancer cells assessed as decrease in cell viability at 20 uM after 48 hrs relative to control by MTT assay. It is filed as functional. Summed up:
as §1

Assay [3] concerns A549. Put plainly: Anticancer activity against human A549 lung cancer cells assessed as decrease in cell viability at 20 uM after 24 hrs relative to control by MTT assay. It is filed as functional, cell-based. Summed up:
as §1

Assay [4] concerns A549. Nature of the assay: Anticancer activity against human A549 lung cancer cells assessed as decrease in cell viability at 10 uM after 48 hrs relative to control by MTT assay. In kind it is functional. Summed up:
as §1

In assay [5] the test system is A549. Put plainly: Effect on human A549 lung cancer cell morphology assessed as vacuolation of cells at 20 uM after 24 hrs by inverted phase contrast microscopy. It is filed as functional, cell-based. The method in brief:
(§2)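 A549 cells treated at 20 µM; morphology photographed at 200× under an inverted phase contrast microscope.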

Assay [6] relates to A549. Put plainly: Induction of necrosis in human A549 lung cancer cells assessed as LDH activity at 20 uM after 48 hrs. In kind it is functional, cell-based. Summed up: (§3)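 A549 cells treated at 10 or 20 µM for 48 h; LDH activity measured in culture medium as necrosis marker; compared with control, n = 4.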
The test system of assay [7] is A549. Nature of the assay: Effect on human A549 lung cancer cell morphology assessed as rounding and detachment of cells at 20 uM after 48 hrs relative to control by inverted phase contrast microscopy. In kind it is functional, cell-based. The method in brief:
as §2

The test system of assay [8] is A549. Put plainly: Induction of necrosis in human A549 lung cancer cells assessed as LDH activity at 10 uM after 48 hrs. It is filed as functional, cell-based. The method in brief:
as §3

Assay [9] relates to A549. Put plainly: Induction of autophagy in human A549 lung cancer cells assessed as acidic vesicle level at 20 uM after 24 hrs by acridine orange staining. In kind it is functional, cell-based. Summed up:
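A549 cells treated 24 h; acidic cellular compartment volume visualized by acridine orange staining under fluorescence microscope (200×); compared with control, n = 3.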

Assay [10] relates to A549. Nature of the assay: Effect on human A549 lung cancer cell morphology assessed as vacuolation of cells at 20 uM after 48 hrs relative to control by inverted phase contrast microscopy. It is filed as functional, cell-based. The method in brief:
as §2

The test system of assay [11] is A549. Nature of the assay: Induction of apoptosis in human A549 lung cancer cells assessed as nuclear DNA fragmentation at 20 uM after 48 hrs by hoechst 33258 staining. In kind it is functional, cell-based. The method in brief: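 A549 cells treated at 20 µM for 48 h; chromatin condensation and DNA fragmentation visualized by Hoechst 33258 staining under fluorescence microscope (200×); compared with control, n = 3.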

Assay [12] has as its system A549. Nature of the assay: Effect on human A549 lung cancer cell morphology assessed as rounding and detachment of cells at 20 uM after 24 hrs by inverted phase contrast microscopy. In kind it is functional, cell-based. The method in brief: as §2

Calls of active or inactive are those of the source. No cut-off for these calls is given here.

As to `CC(C)(C)c1ccc(Cn2nc(-c3ccccc3)cc2C(=O)NCCc2ccccc2F)cc1`, the outcome in assay [1], in assay [2], in [3] and in assay [4] was inactive.
Regarding `CC(C)(C)c1ccc(Cn2nc(-c3ccc(Cl)cc3)cc2C(=O)NCCc2ccccc2F)cc1`, the result in assay [5], in assay [7], in [1], in assay [9], in [2] and in assay [3] was Active. The outcome in [4] was Active. In addition, the outcome in assay [6] and in assay [8] was inactive.
Regarding `CC(C)(C)c1ccc(Cn2nc(-c3ccc(Cl)cc3)cc2C(=O)NCCc2ccc(F)cc2)cc1`, the outcome in assay [5], in [1], in [10], in assay [9], in assay [3] and in [4] was Active. Moreover, the result in assay [6] and in assay [8] was inactive.
Consider `CC(C)(C)c1ccc(Cn2nc(-c3ccccc3)cc2C(=O)NCCc2ccc(F)cc2)cc1`, for which the result in assay [1], in assay [2], in assay [3] and in assay [4] was inactive.
With `COc1cccc(CCNC(=O)c2cc(-c3ccc(Cl)cc3)nn2Cc2ccc(C(C)(C)C)cc2)c1`, the outcome in assay [6] and in assay [8] was inactive. Moreover, the result in assay [7], in assay [11], in [3] and in assay [12] was Active. The results for the Activity in assay [1], in assay [2] and in [4] were 45.52%, 10.43% and 24.07%, respectively.
Consider `CC(C)(C)c1ccc(Cn2nc(-c3ccccc3)cc2C(=O)NCCc2ccccc2)cc1`, for which the result in [1], in assay [2], in assay [3] and in assay [4] was inactive.
Consider `CC(C)(C)c1ccc(Cn2nc(-c3ccc(Cl)cc3)cc2C(=O)NCCc2ccccc2)cc1`, for which the outcome in [6] and in assay [8] was inactive. Besides, the result in [7], in assay [11], in assay [3] and in assay [12] was Active. For the same compound, the Activity in [1] was 59.32%; in assay [4], 44.46%.
For `COc1cccc(CCNC(=O)c2cc(-c3ccccc3)nn2Cc2ccc(C(C)(C)C)cc2)c1`, the result in assay [1], in assay [2], in assay [3] and in assay [4] was inactive.

These data come from ChEMBL document CHEMBL1155990, “Synthesis of novel pyrazole carboxamide derivatives and discovery of modulators for apoptosis or autophagy in A549 lung cancer cells” (2009).
